Reference: ChEMBL document CHEMBL1770122, “Synthesis, antibacterial and antimycobacterial activities of some new 4-aryl/heteroaryl-2,6-dimethyl-3,5-bis-N-(aryl)-carbamoyl-1,4-dihydropyridines” (2011)
≈ marks a conversion by molar mass, not a printed value. Calls of active or inactive are those of the source. The calls are words filed in the database; no cut-off is given here.

Tests used:
[1] = tested on: Proteus vulgaris; assay: Antimicrobial activity against Proteus vulgaris NCIM 2027/ATCC 13315 at 25 ug/mL after 24 hrs by disc diffusion method; type: functional; conditions: NCIM 2027/ATCC 13315, 24 h, read-out: DIZ
In short: (§1)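 NCIM cultures were used. Test solutions in DMSO, diluted from a 1 mg mL-1 stock to 12.5, 25 or 50 µg mL-1, were loaded onto sterile 5 mm filter-paper discs and dried. Nutrient agar was spread with 100 µL of 24 h bacterial suspension (10^8 cells mL-1). Incubation was 37 ± 1 °C for 24 h, and inhibition-zone diameter was read. DMSO served as control, with tetracyclin and streptomycin (50 µg mL-1) discs as standards. Triplicate, averaged.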

[2] = tested on: Escherichia coli; assay: Antimicrobial activity against Escherichia coli NCIM 2068/ATCC 11105 at 50 ug/mL after 24 hrs by disc diffusion method; type: functional; conditions: NCIM 2068/ATCC 11105, 24 h, read-out: DIZ; in short: as §1
[3] = tested on: Proteus vulgaris; assay: Antimicrobial activity against Proteus vulgaris NCIM 2027/ATCC 13315 at 1000 ug/mL after 24 hrs by disc diffusion method; type: functional, organism-based
[4] = tested on: Bacillus subtilis; assay: Antimicrobial activity against Bacillus subtilis NCIM 2063/ATCC 6633 at 1000 ug/mL after 24 hrs by disc diffusion method; type: functional, organism-based
[5] = tested on: Staphylococcus aureus; assay: Antimicrobial activity against Staphylococcus aureus NCIM 2079/ATCC 6538P at 50 ug/mL after 24 hrs by disc diffusion method; type: functional; conditions: read-out: DIZ; in short: as §1
[6] = tested on: Staphylococcus aureus; assay: Antimicrobial activity against methicillin-resistant Staphylococcus aureus at 12.5 ug/mL after 24 hrs by disc diffusion method; type: functional, organism-based
[7] = tested on: Bacillus subtilis; assay: Antimicrobial activity against Bacillus subtilis NCIM 2063/ATCC 6633 at 12.5 ug/mL after 24 hrs by disc diffusion method; type: functional; conditions: for zone of inhibition at 12.5 µg/mL: NCIM 2063/ATCC 6633, 24 h, read-out: DIZ; in short: as §1
[8] = tested on: Staphylococcus aureus; assay: Antimicrobial activity against Staphylococcus aureus NCIM 2079/ATCC 6538P at 1000 ug/mL after 24 hrs by disc diffusion method; type: functional, organism-based
[9] = tested on: Bacillus subtilis; assay: Antimicrobial activity against Bacillus subtilis NCIM 2063/ATCC 6633 at 25 ug/mL after 24 hrs by disc diffusion method; type: functional; conditions: NCIM 2063/ATCC 6633, 24 h, read-out: DIZ; in short: as §1
[10] = tested on: Mycobacterium tuberculosis; assay: Antimycobacterial activity against multidrug-susceptible Mycobacterium tuberculosis H37Rv ATCC 27294 after 4 weeks; type: functional; conditions: H37Rv ATCC 27294, 672 h
In short: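 Lowenstein-Jensen proportion method. Drug at 6.25, 12.5, 25, 50 and 100 µg mL-1 in LJ medium slants, set overnight. Inoculated with 4 mg mL-1 suspension by 3 mm loop, 37 °C, 4 weeks. MIC is the lowest concentration fully inhibiting growth, by CFU versus medium, inoculated and DMSO controls. Three independent determinations.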

[11] = tested on: Escherichia coli; assay: Antimicrobial activity against Escherichia coli NCIM 2068/ATCC 11105 at 12.5 ug/mL after 24 hrs by disc diffusion method; type: functional; conditions: NCIM 2068/ATCC 11105, 24 h, read-out: DIZ; in short: as §1
[12] = tested on: Proteus vulgaris; assay: Antimicrobial activity against Proteus vulgaris NCIM 2027/ATCC 13315 at 50 ug/mL after 24 hrs by disc diffusion method; type: functional; conditions: NCIM 2027/ATCC 13315, 24 h, read-out: DIZ; in short: as §1
[13] = tested on: Staphylococcus aureus; assay: Antimicrobial activity against methicillin-resistant Staphylococcus aureus at 1000 ug/mL after 24 hrs by disc diffusion method; type: functional; conditions: for zone of inhibition at 1000 µg/mL: read-out: DIZ
In short: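 Disc diffusion on nutrient agar. Compound at 1 mg mL-1 (1000 µg mL-1) in DMSO was loaded onto 5 mm sterile filter-paper discs and dried. Plates were spread with 100 µL of a 24 h culture at 10^8 cells mL-1. Incubated at 37 ± 1 °C for 24 h; inhibition zone diameters recorded. DMSO control disc. Triplicate, averaged.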

[14] = tested on: Escherichia coli; assay: Antimicrobial activity against Escherichia coli NCIM 2068/ATCC 11105 at 25 ug/mL after 24 hrs by disc diffusion method; type: functional; conditions: NCIM 2068/ATCC 11105, 24 h, read-out: DIZ; in short: as §1
[15] = tested on: Staphylococcus aureus; assay: Antimicrobial activity against methicillin-resistant Staphylococcus aureus at 25 ug/mL after 24 hrs by disc diffusion method; type: functional, organism-based
[16] = tested on: Escherichia coli; assay: Antimicrobial activity against Escherichia coli NCIM 2068/ATCC 11105 at 1000 ug/mL after 24 hrs by disc diffusion method; type: functional, organism-based
[17] = tested on: Staphylococcus aureus; assay: Antimicrobial activity against Staphylococcus aureus NCIM 2079/ATCC 6538P at 25 ug/mL after 24 hrs by disc diffusion method; type: functional; conditions: read-out: DIZ; in short: as §1
[18] = tested on: Staphylococcus aureus; assay: Antimicrobial activity against Staphylococcus aureus NCIM 2079/ATCC 6538P at 12.5 ug/mL after 24 hrs by disc diffusion method; type: functional; conditions: for zone of inhibition at 12.5 µg/mL: read-out: DIZ; in short: as §1
[19] = tested on: Proteus vulgaris; assay: Antimicrobial activity against Proteus vulgaris NCIM 2027/ATCC 13315 at 12.5 ug/mL after 24 hrs by disc diffusion method; type: functional; conditions: NCIM 2027/ATCC 13315, 24 h, read-out: DIZ; in short: as §1
[20] = tested on: Staphylococcus aureus; assay: Antimicrobial activity against methicillin-resistant Staphylococcus aureus at 50 ug/mL after 24 hrs by disc diffusion method; type: functional, organism-based
[21] = tested on: Bacillus subtilis; assay: Antimicrobial activity against Bacillus subtilis NCIM 2063/ATCC 6633 at 50 ug/mL after 24 hrs by disc diffusion method; type: functional; conditions: NCIM 2063/ATCC 6633, 24 h, read-out: DIZ; in short: as §1

Row | SMILES | zone of inhibition at 25 µg/mL [1] | zone of inhibition at 50 µg/mL [2] | diameter of the inhibition zone (DIZ) [3] | diameter of the inhibition zone (DIZ) [4] | zone of inhibition at 50 µg/mL [5] | diameter of the inhibition zone (DIZ) [6] | diameter of the inhibition zone (DIZ) [8] | zone of inhibition at 25 µg/mL [9] | MIC [10] | zone of inhibition at 12.5 µg/mL [11] | zone of inhibition at 50 µg/mL [12] | zone of inhibition at 1000 µg/mL [13] | zone of inhibition at 25 µg/mL [14] | diameter of the inhibition zone (DIZ) [15] | diameter of the inhibition zone (DIZ) [16] | zone of inhibition at 25 µg/mL [17] | zone of inhibition at 12.5 µg/mL [19] | diameter of the inhibition zone (DIZ) [20] | zone of inhibition at 50 µg/mL [21] | zone of inhibition at 12.5 µg/mL [7] | other results
1 | CC1=C(C(=O)Nc2ccccc2C)C(c2ccccn2)C(C(=O)Nc2ccccc2C)=C(C)N1 | 12 mm | 19 mm | inactive | inactive | 15 mm | inactive | inactive | 8 mm | 25 µg/mL (≈ 55.2 µM) | 14 mm | 16 mm | 8 mm | 17 mm | inactive | inactive | 12 mm | 10 mm | inactive | 10 mm | – | diameter of the inhibition zone (DIZ) [7]: inactive; diameter of the inhibition zone (DIZ) [18]: inactive
2 | CC1=C(C(=O)Nc2ccc(C)cc2)C(c2ccc[nH]2)C(C(=O)Nc2ccc(C)cc2)=C(C)N1 | 14 mm | 22 mm | inactive | inactive | 12 mm | inactive | inactive | 11 mm | 12.5 µg/mL (≈ 28.4 µM) | 14 mm | 18 mm | 10 mm | 19 mm | inactive | inactive | 11 mm | 10 mm | inactive | 13 mm | 7 mm | zone of inhibition at 12.5 µg/mL [18]: 9 mm
3 | CC1=C(C(=O)Nc2ccc(C)cc2)C(c2ccccn2)C(C(=O)Nc2ccc(C)cc2)=C(C)N1 | 12 mm | 14 mm | inactive | inactive | 12 mm | inactive | inactive | 10 mm | > 25 µg/mL | 8 mm | 16 mm | – | 10 mm | inactive | inactive | 10 mm | 9 mm | inactive | 12 mm | 9 mm | diameter of the inhibition zone (DIZ) [13]: inactive; zone of inhibition at 12.5 µg/mL [18]: 8 mm
4 | CCc1ccc(C2C(C(=O)Nc3ccccc3)=C(C)NC(C)=C2C(=O)Nc2ccccc2)cc1 | 14 mm | 15 mm | inactive | inactive | 16 mm | inactive | inactive | 13 mm | > 25 µg/mL | 10 mm | 16 mm | – | 13 mm | inactive | inactive | 11 mm | 9 mm | inactive | 21 mm | 11 mm | diameter of the inhibition zone (DIZ) [13]: inactive; zone of inhibition at 12.5 µg/mL [18]: 8 mm
5 | CN(C)[C@@H]1C(O)=C(C(N)=O)C(=O)[C@@]2(O)C(O)=C3C(=O)c4c(O)cccc4[C@@](C)(O)[C@H]3C[C@@H]12 [TETRACYCLINE] | – | 25 mm | inactive | inactive | 22 mm | – | inactive | – | – | – | 21 mm | 15 mm | – | – | inactive | – | – | inactive | 20 mm | – | –
6 | CN[C@@H]1[C@H](O[C@H]2[C@H](O[C@H]3[C@H](O)[C@@H](O)[C@H](N=C(N)N)[C@@H](O)[C@@H]3N=C(N)N)O[C@@H](C)[C@]2(O)C=O)O[C@@H](CO)[C@H](O)[C@H]1O [STREPTOMYCIN] | – | 23 mm | inactive | inactive | 21 mm | – | inactive | – | – | – | 26 mm | 18 mm | – | – | inactive | – | – | inactive | 22 mm | – | –
7 | NC(=O)c1cnccn1 [PYRAZINAMIDE] | – | – | – | – | – | – | – | – | 32 µg/mL (≈ 260 µM) | – | – | – | – | – | – | – | – | – | – | – | –
8 | CC1=C(C(=O)Nc2ccccc2)C(c2ccco2)C(C(=O)Nc2ccccc2)=C(C)N1 | 13 mm | 18 mm | inactive | inactive | 14 mm | inactive | inactive | 14 mm | > 25 µg/mL | 12 mm | 17 mm | 10 mm | 15 mm | inactive | inactive | 12 mm | 8 mm | inactive | 16 mm | 10 mm | zone of inhibition at 12.5 µg/mL [18]: 8 mm
